Screening results (PubChem BioAssay)
Insulin prom inh: TRM-6 insulin promoter activity inhibition. TRM-6 cells (human fetal islet line), insulin promoter-eGFP reporter, imaging; reporter expression induced with tamoxifen. AID 1273. hit rate 0.9% among 130,000. inhibition, % at 2 µM;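 active means inhibition above the mean plus 3 SD, with well images judged a real hit on visual review, cut at about 60% in these data, passing the limit was not always enough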
RAM network inh: blocks the yeast RAM network; AID 868; S. cerevisiae dse1pr::URA3 reporter, 5-FOA growth OD615, 2 d; analog-sensitive cbk1-as2 kinase mutant strain; inhibition, % at 50 µM; hit rate 1.8% among 190,000;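 active means inhibition above a set limit, 3 SD over mean compound inhibition, cut at about 8.4% in these data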;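 further: inhibition rescues growth on 5-FOA so higher OD means more RAM inhibition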
Yeast growth inh: chemicals that inhibit yeast BB579 growth in restrictive medium (lifespan-shortening candidates). inhibition, % at 10 µM. S. cerevisiae BB579 growth, OD615, 48 h. hit rate 0.51% among 140,000. AID 804;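 active means inhibition above a set limit, 3 SD over the mean compound inhibition, cut at about 44% in these data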
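Test system: S. cerevisiae DeaD strain BB579 yeast; Medium: restrictive CSMM-D medium; Compound: one dose, 10 µM compound with 0.25% DMSO; Incubation: 4 h cell preincubation, 48 h compound exposure, 30 °C humidified; Signal: OD at 615 nm; Benchmarks: amphotericin B at 10 µg/mL as positive control.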
Yeast lifespan up: extends the lifespan of yeast. hit rate 0.68% among 130,000. S. cerevisiae growth with nicotinamide, OD615; deaD strain in restrictive glucose medium. inhibition of the nicotinamide effect, % at 10 µM;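 active means inhibition above a set limit, placed 3 SD over the median of all compounds, cut at about 26% in these data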
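Assay system: DeaD-strain S. cerevisiae. Medium: CSMM-D glucose medium, restrictive. Reagent: nicotinamide, 1.5 mM, co-present with compound. Compound: 10 µM single point, 0.25% DMSO. Schedule: culture preincubation 4 h, compound exposure 48 h, both 30 °C. Detection: absorbance at 615 nm.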
HMGR II inh: inhibitors of class II HMG-CoA reductase from Enterococcus faecalis. purified E. faecalis HMGR, NADPH absorbance 340 nm kinetic. inhibition, % at 10 µM. hit rate 0.41% among 190,000. AID 1066;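 active means inhibition above a set limit, the median over all tested compounds plus 3 SD, cut at about 9.5% in these data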;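 further: enzyme runs in reverse so mevalonate oxidation gives rising NADPH absorbance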
Of the large screens only hits and unclear results are named; the others gave an inactive call. Most compounds without a hit are left out; they make up all but 3.7% or so of the library.

CC(C)OCCCNC(=O)c1c(N)n(Cc2cccs2)c2nc3ccccc3nc12	RAM network inh 9.3 (no result: Insulin prom inh)
CCOC(=O)C(=CNc1ccc(C(O)(C(=O)OCC)C(F)(F)F)cc1C)C(=O)OCC (stereo not given)	RAM network inh 8.7
O=C(O)CCn1cc(C=C2C(=O)NC(=O)NC2=O)c(-c2cc3ccccc3oc2=O)n1	none (no result: Insulin prom inh, Yeast growth inh, Yeast lifespan up)
Cc1nc2c(=O)n(C)c(=O)nc-2n(C)n1	HMGR II inh 10.3 (no result: Yeast lifespan up)
O=C(c1ccccc1)C(CN1CCCC1)c1ccccc1 (stereo not given)	Yeast lifespan up 56.0
COCCCn1c(-c2ccc(OC)cc2)cc(C(=O)NC2CCCCCCC2)c1C	RAM network inh 10.7
Nc1nonc1OCCCCOc1nonc1N	none (no result: Insulin prom inh, Yeast growth inh, Yeast lifespan up)
Cc1ccccc1C1=NCC(=S)Nc2ccc(Cl)cc21	HMGR II inh 10.4 (no result: Yeast lifespan up)
CN1CSC(=S)N(C)C1	Insulin prom inh 67.9, Yeast growth inh 85.5
COc1ccc(C2SCC(=O)Nc3c2c(=O)[nH]n3C2CCCCCC2)cc1 (stereo not given)	none (no result: Insulin prom inh)
CC(C)C[C@H](NC(=O)[C@@H]1CCCN1C(=O)[C@@H](N)Cc1ccc(O)cc1)C(=O)NCC(N)=O	HMGR II inh 18.2
CCN1C(=O)/C(=C\c2ccc([N+](=O)[O-])s2)C(=O)NC1=S	HMGR II inh 10.8 (no result: Yeast growth inh, Yeast lifespan up)
CSCc1nnc2n1-c1ccc(Cl)cc1C(c1ccccc1)=NC2	none
O=C(Cc1ccccc1)OCCN1CCCCC1	none (no result: Insulin prom inh)
O=C(Nc1ccccc1)c1cccn(Cc2ccccc2)c1=O	RAM network inh 9.2 (no result: Insulin prom inh, Yeast growth inh, Yeast lifespan up)
COc1ccc(C(c2c(O)c3ccccc3oc2=O)c2c(C)n(C)n(-c3ccccc3)c2=O)cc1 (stereo not given)	Insulin prom inh 64.3
COc1ccc(-c2nc3ccccc3c(=O)n2-c2ccc(OC)cc2)cc1	none (no result: Insulin prom inh, Yeast growth inh, Yeast lifespan up)
CCOc1cc(C2C(C#N)=C(N)Oc3c2c(=O)oc2ccccc32)ccc1OC(=O)c1cccs1 (stereo not given)	RAM network inh 8.9 (no result: Insulin prom inh)
Cc1c(C(c2ccc(F)cc2)c2c(O)c3ccccc3oc2=O)c(=O)n(-c2ccccc2)n1C (stereo not given)	none
CC(C)CCn1c(N)c(C(=O)NCc2cccs2)c2nc3ccccc3nc21	none
CCCCn1c(C)c(C(=O)O)c2cc(OC)ccc21	none
CCCn1cc(C(=O)O)cn1	HMGR II inh 14.4 (no result: Insulin prom inh, Yeast growth inh, Yeast lifespan up)
COc1ccccc1OCCCn1cc(C(=O)c2ccco2)c2ccccc21	RAM network inh 10.3
CCn1nc(-c2ccccc2)nc2c(=O)n(C)c(=O)nc1-2	Yeast growth inh 100.0 (no result: Insulin prom inh)
O=C1C(=O)c2ccccc2-c2ccccc21	Yeast growth inh 99.8
O=C(c1cc2cc3ccc(Cl)cc3nc2o1)N1CCC2(CC1)OCCO2	Insulin prom inh 84.4
COc1ccccc1OCC(=O)Nc1ccc(Cl)cc1C(=O)c1ccccc1	none
CCCNc1nc(OC)nc(N2CC3CC(C2)c2cccc(=O)n2C3)n1 (stereo not given)	HMGR II inh 9.9 (no result: Yeast growth inh, Yeast lifespan up)
CCOc1ccccc1OCC(=O)Nc1ccc(Cl)cc1C(=O)c1ccccc1	RAM network inh 9.6
O=C(c1cccs1)c1cn(Cc2ccccc2Cl)c2ccccc12	none
C=CCN1C(=O)/C(=C/c2ccc3c(c2)CCCN3CCC)C(=O)NC1=S	none
CCOc1cc(CNCCc2c[nH]c3ccccc23)cc(Cl)c1OC	none (no result: Yeast growth inh, Yeast lifespan up)
Cc1cccc(C)c1OP(N)(=O)OCC(F)(F)F (stereo not given)	none
COc1ccc(C2SCC(=O)Nc3c2c(=O)[nH]n3C2CCCCCC2)cc1OC (stereo not given)	Yeast lifespan up 29.0
Clc1ccc2c(c1)C(c1ccccc1Cl)=NCc1nnc(Br)n1-2	none (no result: Yeast lifespan up)
O=C1NC(=S)N(C2CC2)C(=O)/C1=C/c1ccc2c(c1)CCN2CCCCl	Yeast lifespan up 27.4
O=C(c1ccco1)c1cn(Cc2ccc(Cl)cc2)c2ccccc12	RAM network inh 11.1
CCOC(=O)C(O)(c1ccc(N(CC)S(=O)(=O)c2ccc(C)cc2)cc1)C(F)(F)F (stereo not given)	none
CC(C)(C)c1ccc(C(=O)C2CCCN(C3CCC3)C2)cc1 (stereo not given)	none (no result: Insulin prom inh, Yeast growth inh, Yeast lifespan up)
CC(C)CC(NC(=O)C1CCCCC1)C(=O)N1CCC2(CC1)OCCO2 (stereo not given)	none
COc1ccc(N=Cc2c(O)n(-c3ccc(C)cc3)c(=O)[nH]c2=O)cc1	Insulin prom inh 83.3 (no result: Yeast growth inh, Yeast lifespan up)
CCN(CC)P(=O)(c1nccn1C)N(CC)CC	none (no result: Yeast growth inh, Yeast lifespan up)
